DNMT1 inh: DNMT1 (human) enzyme inhibition; P26358; DNMT1 molecular beacon, Hinp1I cleavage, fluorescence; inhibition (reported as % activation of signal), % at 10 µM; 0.83% of 360,000 active; AID 588458; in the data active = inhibition above about 50%
LMPTP inh: blocks human LMPTP phosphatase | P24666 | recombinant LMPTP-A, OMFP fluorogenic substrate, fluorescence intensity | inhibition, % at 20 µM | 0.22% of 360,000 active | AID 651560;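 active = compounds that cut the enzyme signal by at least half of the control window in the single-dose screen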
Target sequence (P24666 whole entry, looked up): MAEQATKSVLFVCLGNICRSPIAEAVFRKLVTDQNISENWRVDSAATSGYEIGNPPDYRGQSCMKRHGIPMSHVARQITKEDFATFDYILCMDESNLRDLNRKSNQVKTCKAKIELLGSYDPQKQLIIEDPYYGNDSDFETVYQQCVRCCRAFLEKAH
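Material: LMPTP-A; amount: 0.625 nM enzyme; doses: single 20 µM dose; times: reaction 50 min, room temperature, dark; technique: fluorescence intensity of OMFP turnover product; benchmarks: no-enzyme and uninhibited controls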
STEP inh: blocks human striatal-enriched tyrosine phosphatase; recombinant STEP, OMFP fluorogenic substrate, fluorescence; inhibition, % at 20 µM; 0.25% of 360,000 active; AID 588621;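 active = inhibition at 20 µM, scaled per plate between control wells, above about 37%, limit read from the data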
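material = STEP tyrosine phosphatase | reagent = fluorogenic phosphatase substrate OMFP at 25 µM final | doses = single compound dose of 20 µM, 1% DMSO final | schedule = 20 min reaction, room temperature, in the dark | measured by = fluorescence, 480/540 nm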
Scp-1 inhibitor: blocks human Scp-1 phosphatase activity; 0.88% of 340,000 active; Recombinant Scp1, phosphopeptide, malachite green phosphate absorbance; Q9GZU7; inhibition, % at 20 µM;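 active = inhibition above about 50% at 20 µM, limit read from the data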
Target sequence (Q9GZU7 76-261 limits assumed): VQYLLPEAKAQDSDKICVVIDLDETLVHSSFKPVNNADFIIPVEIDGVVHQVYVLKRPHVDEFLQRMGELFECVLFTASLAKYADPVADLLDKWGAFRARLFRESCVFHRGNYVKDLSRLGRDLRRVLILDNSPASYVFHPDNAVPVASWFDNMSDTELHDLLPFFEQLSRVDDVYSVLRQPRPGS
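Assay system: SCP-1 catalytic fragment, aa 76-261 | Buffer or medium: Tris acetate buffer pH 5.5 with MgCl2 and Tween-20 | Compound: One concentration, 20 µM, with 1.0% DMSO | Also added: Phospho 17-mer peptide substrate | Signal: Absorbance at 630 nm | Incubation: 45 min enzyme reaction at room temperature | Measure: % inhibition of SCP-1 phosphate liberation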
SUMO1 PPI mod: modulators of human SUMO1-mediated protein-protein interactions; 0.33% of 360,000 active; inhibition, % at 20 µM; AID 602429; SUMO1 binding to a labelled peptide, TR-FRET, 1 h; P63165; in the data active = inhibition above about 37%
Target sequence (P63165 whole entry, looked up): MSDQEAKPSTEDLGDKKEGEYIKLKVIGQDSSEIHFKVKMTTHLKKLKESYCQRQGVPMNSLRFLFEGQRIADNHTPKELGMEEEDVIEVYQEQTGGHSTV
Scp-1 conf: confirmation of human Scp-1 phosphatase inhibitors; inhibition, % at 20 µM; AID 540281; shares compounds with Scp-1 inhibitor; 61% of 2,500 active; recombinant SCP-1 catalytic domain, phosphate release, malachite green absorbance
Scp-1 MG ctr: interferes with malachite green readout, flagging false Scp-1 hits | shares compounds with Scp-1 inhibitor | Colorimetric interference counterscreen, malachite green absorbance 630 nm | apparent inhibition (interference), % at 20 µM | 2,500 tested, under 10 active | AID 540313;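 note: compounds added after enzyme reaction finished so only phosphate colour detection is probed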
Scp-1 Tm shift: validation of human Scp-1 inhibitors by thermal shift binding; shares compounds with Scp-1 inhibitor; Recombinant SCP1, Sypro Orange thermal shift Tm; thermal shift relative to vanadate control, % at 40 µM; 25% of 1,500 active; AID 540329;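 active = substances whose mean melting-temperature shift, as a percentage of the reference inhibitor's shift, reaches about 5.3%, limit read from the data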
DNMT1 confirm: DNMT1 inhibition confirmation, single concentration | shares compounds with DNMT1 inh | DNMT1 molecular beacon HinP1I cleavage, fluorescence | inhibition, % at 10 µM | 8% of 2,300 active;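 active = average inhibition of at least 30% in the single-concentration confirmation test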
DNMT1 interf: shows spectral interference in the DNMT1 beacon assay. shares compounds with DNMT1 inh. DNMT1 molecular beacon spectral interference counterscreen, fluorescence 485/520. activation (fluorescence interference), % at 10 µM. 1% of 2,300 active. AID 602387;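 active = activation of at least 30% at 10 µM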;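 note: DNMT1 catalytic domain with a HinP1I cleavage step and a FAM/dabcyl DNA beacon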
A number is an active result. Rows were chosen to be rich in hits. Some 1.7% of all compounds tested hit in one or more screens of this group.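 Rule for the calls, unless noted: active = inhibition of at least 30% at 20 µM; inactive = the rest.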

Screening NS(=O)(=O)c1ccc(CNC(=O)Cc2ccc(S(=O)(=O)N3CCOCC3)s2)cc1 returned DNMT1 inh inactive, LMPTP inh inactive, STEP inh inactive, Scp-1 inhibitor inactive and SUMO1 PPI mod inactive.
`Cc1ccc(/C=N/NC(=O)c2cccc(S(=O)(=O)Nc3ccccc3Cl)c2)o1` gave DNMT1 inh inactive, LMPTP inh inactive, STEP inh inactive, Scp-1 inhibitor inactive and SUMO1 PPI mod inactive.
For CCN(c1ccccc1)S(=O)(=O)c1ccc(C(=O)Nc2cc(C)ccn2)cc1 the results were DNMT1 inh inactive, LMPTP inh inactive, STEP inh inactive, Scp-1 inhibitor inactive and SUMO1 PPI mod inactive.
Screening Cc1cc(C(=O)N2CCN(c3ccccc3Cl)CC2)c(C)o1 returned DNMT1 inh inactive, LMPTP inh inactive, STEP inh inactive, Scp-1 inhibitor inactive and SUMO1 PPI mod inactive.
For O=Cc1ccc2oc3nc4n(c(=O)c3c(=O)c2c1)CCCS4 the results were DNMT1 inh 94.3, LMPTP inh inactive, STEP inh inactive, Scp-1 inhibitor 80.4, SUMO1 PPI mod inactive, Scp-1 conf 66.9, Scp-1 MG ctr inactive, Scp-1 Tm shift inactive, DNMT1 confirm inactive and DNMT1 interf inactive.
O=C(NC1CCCCC1)C(c1ccc(F)cc1)N(CCc1ccccc1)C(=O)CN1C(=O)c2ccccc2S1(=O)=O (centres undefined) was read as DNMT1 inh 58.7, LMPTP inh inactive, STEP inh inactive, Scp-1 inhibitor inactive, SUMO1 PPI mod inactive, DNMT1 confirm inactive and DNMT1 interf inactive.
For O=C(CSc1nc2scc(-c3ccco3)c2c(=O)n1-c1ccccc1)N1CCOCC1 the results were DNMT1 inh inactive, LMPTP inh inactive, STEP inh inactive, Scp-1 inhibitor inactive and SUMO1 PPI mod inactive.
For C(=Nc1cccc2c(N=Cc3ccco3)cccc12)c1ccco1 the results were DNMT1 inh inactive, LMPTP inh inactive, STEP inh inactive, Scp-1 inhibitor inactive and SUMO1 PPI mod inactive.
Screening C=CCn1c(SCC(=O)N2CCOCC2)nc2scc(-c3ccco3)c2c1=O returned DNMT1 inh 77.1, LMPTP inh inactive, STEP inh inactive, Scp-1 inhibitor 73.2, SUMO1 PPI mod inactive, Scp-1 conf inactive, Scp-1 MG ctr inactive, DNMT1 confirm inactive and DNMT1 interf inactive.
Screening CCN(CC(=O)Nc1c(F)cccc1F)C(=O)CCc1nc2sc3c(c2c(=O)[nH]1)CCCC3 returned DNMT1 inh 54, LMPTP inh inactive, STEP inh inactive, Scp-1 inhibitor 65, SUMO1 PPI mod inactive, Scp-1 conf 59, Scp-1 MG ctr inactive, Scp-1 Tm shift 9.0, DNMT1 confirm inactive and DNMT1 interf inactive.
N=C1/C(=C\c2ccc(Br)o2)C(=O)N=C2SC(CC(=O)N3CCCCC3)=NN12 was read as DNMT1 inh 94, LMPTP inh inactive, STEP inh inactive, Scp-1 inhibitor 80, SUMO1 PPI mod 46, Scp-1 conf 48, Scp-1 MG ctr inactive, Scp-1 Tm shift 12, DNMT1 confirm inactive and DNMT1 interf inactive.

Compound activity as filed in PubChem BioAssay.
